Data on 9 molecules can be found in ChEMBL document CHEMBL4190362, “Synthesis, biological evaluation and quantitative structure-active relationships of 1,3-thiazolidin-4-one derivatives. A promising chemical scaffold endowed with high antifungal potency and low cytotoxicity” (Eur J Med Chem, 2017).

As usually defined, the MIC is the lowest concentration that inhibits growth of the organism. Usually CC50 stands for the concentration giving 50% cytotoxicity.

Values after ≈ are worked out from the molar mass of the structure shown. A value given as a limit tells only on which side of the number the result lay.

Series [1] relates to Staphylococcus aureus. Nature of the series: Antibacterial activity against Staphylococcus aureus assessed as inhibition of microbial growth incubated for 18 to 22 hrs by broth microdilution method. In kind it is functional. In short, it runs like this:
(§1)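 Broth microdilution in Mueller-Hinton II broth following NCCLS recommendations; compounds dissolved in DMSO.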
(Broth dilution looks for growth in wells or tubes with falling amounts of substance.)

Series [2] has as its system Staphylococcus warneri. Nature of the series: Antibacterial activity against Staphylococcus warneri assessed as inhibition of microbial growth incubated for 18 to 22 hrs by broth microdilution method. Type of series: functional. The procedure, abridged:
as §1

The test system of series [3] is Enterococcus faecalis. Put plainly: Antibacterial activity against Streptococcus faecalis assessed as inhibition of microbial growth incubated for 18 to 22 hrs by broth microdilution method. In kind it is functional. The procedure, abridged: as §1
Series [4] deals with Escherichia coli. Put plainly: Antibacterial activity against Escherichia coli assessed as inhibition of microbial growth incubated for 18 to 22 hrs by broth microdilution method. Type of series: functional. The procedure, abridged:
as §1

The subject of series [5] is Proteus mirabilis. Put plainly: Antibacterial activity against Proteus mirabilis assessed as inhibition of microbial growth incubated for 18 to 22 hrs by broth microdilution method. In kind it is functional. The procedure, abridged:
as §1

The test system of series [6] is Enterobacter. Put plainly: Antibacterial activity against Enterobacter spp. assessed as inhibition of microbial growth incubated for 18 to 22 hrs by broth microdilution method. Type of series: functional. In short, it runs like this: as §1
Series [7] has as its system Klebsiella oxytoca. Put plainly: Antibacterial activity against Klebsiella oxytoca assessed as inhibition of microbial growth incubated for 18 to 22 hrs by broth microdilution method. Type of series: functional. The procedure, abridged:
as §1

Series [8] deals with Candida albicans. Put plainly: Antifungal activity against Candida albicans clinical isolates assessed as inhibition of microbial growth incubated for 24 hrs by broth microdilution method. In kind it is functional. The procedure, abridged: (§2)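 Twenty-two clinical Candida isolates (8 C. albicans, 4 C. glabrata, 3 C. tropicalis, 3 C. krusei, 2 C. parapsilosis, 2 C. sake) were identified by colony morphology and biochemistry and subcultured at 35 °C for purity. Compounds were dissolved in DMSO and tested by broth microdilution in Sabouraud dextrose broth per NCCLS/CLSI/EUCAST guidance. Values are geometric mean MIC per species (µg/mL).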

Series [9] deals with Nakaseomyces glabratus. Put plainly: Antifungal activity against Candida glabrata clinical isolates assessed as inhibition of microbial growth incubated for 24 hrs by broth microdilution method. Type of series: functional. The procedure, abridged:
as §2

Series [10] deals with Candida tropicalis. Nature of the series: Antifungal activity against Candida tropicalis clinical isolates assessed as inhibition of microbial growth incubated for 24 hrs by broth microdilution method. In kind it is functional. The procedure, abridged: as §2
Series [11] deals with Pichia kudriavzevii. Put plainly: Antifungal activity against Candida krusei clinical isolates assessed as inhibition of microbial growth incubated for 24 hrs by broth microdilution method. In kind it is functional. The procedure, abridged: as §2
In series [12] the test system is Candida parapsilosis. Nature of the series: Antifungal activity against Candida parapsilosis clinical isolates assessed as inhibition of microbial growth incubated for 24 hrs by broth microdilution method. Particulars: Lodderomyces parapsilosis. In kind it is functional. In short, it runs like this: as §2
The subject of series [13] is [Candida] sake. Nature of the series: Antifungal activity against Candida sake clinical isolates assessed as inhibition of microbial growth incubated for 24 hrs by broth microdilution method. In kind it is functional. Particulars: Fermentozyma sake. The procedure, abridged: as §2
A short description of series [14]: Cytotoxicity against human Hep2 cells assessed as reduction in cell viability incubated for 24 hrs by trypan blue dye exclusion assay. In kind it is cell-based. The settings on record: HEp-2 cells. The procedure, abridged:
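Hep2 (human laryngeal epidermoid carcinoma) cells were exposed to five concentrations from 0.05 to 100 µg/mL for 24 h at 37 °C, and viability was scored by Trypan Blue exclusion as survival fraction. Controls were medium alone, DMSO-treated cells and 1 mM sodium nitroprusside. CC50 is the mean ± SD of at least three independent experiments.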

Series [15] can be described thus: Selectivity index, ratio of CC50 for human Hep2 cells to MIC for Candida albicans clinical isolates. In kind it is toxicity. Particulars: HEp-2 cells, read-out: Selectivity Index. The procedure, abridged: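 Calculated as Hep2 CC50 (Trypan Blue exclusion, 24 h, 37 °C) divided by MIC against C. albicans.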
For series [16], the system named is Streptococcus alpha-hemolyticus (Streptococcus sp.). Nature of the series: Antibacterial activity against Streptococcus Streptococcus alpha hemolyticus assessed as inhibition of microbial growth incubated for 18 to 22 hrs by broth microdilution method.

For `C/C(=N/N=C1\NC(=O)CS1)c1cccs1`, the MIC in series [1], in series [2], in series [3], in series [4], in series [5] and in series [6] was no less than 256 µg/mL each time. Besides, the MIC in series [7] is no less than 256 µg/mL; in series [8], 2 µg/mL; in [9], 1 µg/mL; in series [10], 2 µg/mL; in [11] it was 8 µg/mL; in [12], 16 µg/mL. For the same molecule, the MIC is 16 µg/mL in series [13] and no less than 256 µg/mL in series [16]. For the same molecule, in series [14], the CC50 at 24 h is greater than 100 µg/mL. In addition, the selectivity ratio in series [15] was greater than 50.

Regarding `CC1CCC/C1=N/N=C1\NC(=O)CS1` (centres undefined), the MIC in series [1], in series [2], in [3], in series [4], in [5] and in series [6] was no less than 256 µg/mL in each case. For the same molecule, the MIC in series [7] was no less than 256 µg/mL; in series [8] it was 2 µg/mL; in [9], 1 µg/mL; in series [10], 8 µg/mL; in [11] it was 2 µg/mL; in series [12], 2 µg/mL. Also, the MIC in series [13] was 2 µg/mL; in series [16], no less than 256 µg/mL. In [14], the CC50 at 24 h came out at 52.8 µg/mL (≈ 250 µM). Also, in series [15], the selectivity ratio turned out to be 26.

As for `CCCCC/C(C)=N\N=C1/NC(=O)CS1`, the MIC in series [1], in [2], in series [3], in series [4], in series [5] and in series [6] was no less than 256 µg/mL each time. The minimal inhibitory concentration (MIC) is no less than 256 µg/mL in series [7]; 2 µg/mL in [8]; 2 µg/mL in series [9]; 4 µg/mL in series [10]; 8 µg/mL in [11]; 8 µg/mL in series [12]. Also, the results for the MIC in series [13] and in series [16] were 8 µg/mL and no less than 256 µg/mL, respectively. Moreover, in series [14], the CC50 at 24 h came out at 71.8 µg/mL (≈ 316 µM). Also, the selectivity ratio in [15] was found to be 35.5.

Regarding `CCC(CC)=N/N=C1\NC(=O)CS1`, the MIC in series [1], in series [2], in series [3], in [4], in [5] and in series [6] was no less than 256 µg/mL in each case. In addition, the MIC was no less than 256 µg/mL in [7]; 2 µg/mL in series [8]; 1 µg/mL in series [9]; 4 µg/mL in series [10]; 2 µg/mL in series [11]; 2 µg/mL in series [12]. Moreover, the MIC in [13] is 2 µg/mL; in [16], no less than 256 µg/mL. Moreover, the CC50 at 24 h in series [14] was found to be 49.2 µg/mL (≈ 247 µM). In addition, the selectivity ratio in series [15] was determined as 24.5.

On to `C/C(=N/N=C1\NC(=O)CS1)c1ccccn1`, for which the MIC in series [1], in [2], in series [3], in series [4], in [5] and in series [6] was no less than 256 µg/mL each time. The MIC in series [7] was no less than 256 µg/mL; in series [8] it was 2 µg/mL; in [9], 1 µg/mL; in series [10], 1 µg/mL; in series [11], 8 µg/mL; in series [12] it was 16 µg/mL. Moreover, the MIC in series [13] is 16 µg/mL; in series [16] it was no less than 256 µg/mL. The CC50 at 24 h in series [14] stood at 56.8 µg/mL (≈ 242 µM). Moreover, the selectivity ratio in series [15] is 28.

As to `CCC/C(C)=N\N=C1/NC(=O)CS1`, the MIC in series [1], in series [2], in series [3], in series [4], in [5] and in series [6] was no less than 256 µg/mL each time. The MIC in series [7] was no less than 256 µg/mL; in series [8], 2 µg/mL; in series [9] it was 2 µg/mL; in [10], 2 µg/mL; in [11], 2 µg/mL; in series [12] it was 2 µg/mL. Moreover, the MIC in [13] is 2 µg/mL; in [16] it was no less than 256 µg/mL. For the same molecule, the CC50 at 24 h in series [14] worked out at 93.4 µg/mL (≈ 469 µM). For the same molecule, the selectivity ratio in series [15] is 46.5.

For the molecule `CC(C)=N/N=C1\NC(=O)CS1`, the MIC in series [1], in series [2], in [3], in [4], in series [5] and in series [6] was no less than 256 µg/mL in each case. For the same molecule, the MIC in series [7] is no less than 256 µg/mL; in series [8], 2 µg/mL; in series [9], 2 µg/mL; in [10], 2 µg/mL; in series [11], 2 µg/mL; in [12], 2 µg/mL. The MIC in [13] was 2 µg/mL; in [16], no less than 256 µg/mL. Further, the CC50 at 24 h in [14] came to 68.4 µg/mL (≈ 399 µM). For the same molecule, in [15], the selectivity ratio was 34.

Turning to `CC1CCCC/C1=N/N=C1\NC(=O)CS1` (centres undefined), the MIC in [1], in series [2], in series [3], in series [4], in series [5] and in series [6] was no less than 256 µg/mL in each case. In addition, the MIC is no less than 256 µg/mL in series [7]; 2 µg/mL in [8]; 1 µg/mL in [9]; 8 µg/mL in [10]; 2 µg/mL in [11]; 2 µg/mL in series [12]. Besides, the MIC was 2 µg/mL in series [13] and no less than 256 µg/mL in series [16]. Besides, the CC50 at 24 h in [14] worked out at 52.6 µg/mL (≈ 233 µM). Moreover, the selectivity ratio in series [15] was determined as 26.

Regarding `O=C1CSC(NN=C2CCCC2)=N1`, the MIC in series [1], in series [2], in series [3], in series [4], in series [5] and in series [6] was no less than 256 µg/mL in each case. Also, the MIC is no less than 256 µg/mL in series [7]; 2 µg/mL in series [8]; 2 µg/mL in series [9]; 2 µg/mL in [10]; 2 µg/mL in [11]; 2 µg/mL in series [12]. The results for the MIC in series [13] and in series [16] were 2 µg/mL and no less than 256 µg/mL, respectively. For the same molecule, the CC50 at 24 h in series [14] was 22.2 µg/mL (≈ 113 µM). Moreover, in series [15], the selectivity ratio is 11.1.
